Data published in ChEMBL document CHEMBL4811225 (J Med Chem, 2021).
Where a SMILES comes first, the peptide text is derived from it. Bridges are numbered along the chain shown (N, C = ends).

Columns and labels:
Rattus norvegicus [1] = species on record: Rattus norvegicus; assay: Selectivity ratio of IC50 for rat alpha4beta4 nAChR to IC50 for rat alpha6/alpha3beta4 nAChR
Method in brief: (§1)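 Ratio of each subtype's IC50, from TEVC inhibition of ACh-evoked currents in X. laevis oocytes, to the IC50 at the same species' α6/α3β4 nAChR; IC50 values with 95% CI, n = number of oocytes.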

[2] = target: Neuronal acetylcholine receptor subunit alpha-7 (Rattus norvegicus, UniProt Q05941); assay type: cell-based, Oocyte
[3] = target: Neuronal acetylcholine receptor; alpha3/beta4 (Rattus norvegicus, UniProt P04757+P12392); assay type: cell-based, Oocyte
[4] = target: Neuronal acetylcholine receptor; alpha9/alpha10 (Homo sapiens, UniProt Q9GZZ6+Q9UGM1); assay: Inhibition of human alpha9alpha10 nAChR expressed in Xenopus laevis oocytes assessed as inhibition of acetylcholine-induced current response by two-electrode voltage-clamp method; assay type: cell-based, Oocyte
Method in brief: (§2)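 Two-electrode voltage clamp of stage IV–V oocytes 1–5 days after equal-ratio cRNA injection; ACh 100 μM (β2-containing subtypes, α9α10), 1 s every 60 s in frog saline. Peptide perfused up to 1 μM, responses normalized to mean of three control responses; above 1 μM, 5 min static bath. IC50 with 95% CI; n = oocytes.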

[5] = target: Neuronal acetylcholine receptor; alpha4/beta2 (Homo sapiens, UniProt P17787+P43681); assay: Inhibition of human alpha4beta2 nAChR expressed in Xenopus laevis oocytes assessed as inhibition of acetylcholine-induced current response by two-electrode voltage-clamp method; assay type: cell-based, Oocyte; method in brief: as §2
Homo sapiens [6] = species on record: Homo sapiens; assay: Selectivity ratio of IC50 for human alpha4beta4 nAChR to IC50 for human alpha6/alpha3beta4 nAChR; method in brief: as §1
[7] = target: Nicotinic acetylcholine receptor alpha9/alpha10 (Rattus norvegicus, UniProt P43144+Q9JLB5); assay: Inhibition of rat alpha9alpha10 nAChR expressed in Xenopus laevis oocytes assessed as inhibition of acetylcholine-induced current response by two-electrode voltage-clamp method; assay type: cell-based, Oocyte; method in brief: as §2
Rattus norvegicus [8] = species on record: Rattus norvegicus; assay: Selectivity ratio of IC50 for rat alpha4beta2 nAChR to IC50 for rat alpha6/alpha3beta4 nAChR; method in brief: as §1
[9] = target: Neuronal acetylcholine receptor; alpha2/beta2 (Homo sapiens, UniProt P17787+Q15822); assay: Inhibition of human alpha2beta2 nAChR expressed in Xenopus laevis oocytes assessed as inhibition of acetylcholine-induced current response by two-electrode voltage-clamp method; assay type: cell-based, Oocyte; method in brief: as §2
Rattus norvegicus [10] = species on record: Rattus norvegicus; assay: Selectivity ratio of IC50 for rat alpha2beta2 nAChR to IC50 for rat alpha6/alpha3beta4 nAChR; method in brief: as §1
Homo sapiens [11] = species on record: Homo sapiens; assay: Selectivity ratio of IC50 for human alpha6/alpha3beta2beta3 nAChR to IC50 for human alpha6/alpha3beta4 nAChR; method in brief: as §1
[12] = target: Neuronal acetylcholine receptor; alpha4/beta4 (Rattus norvegicus) (UniProt P09483+P12392); assay: Inhibition of rat alpha4beta4 nAChR expressed in Xenopus laevis oocytes assessed as inhibition of acetylcholine-induced current response at 10 uM by two-electrode voltage-clamp method relative to control; assay type: cell-based; settings: Oocyte
Method in brief: (§3)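 Stage IV–V X. laevis oocytes expressing equal-ratio cRNAs of α2β4, α3β4, α4β4 or α7 subunits; TEVC 1–5 days after injection. ACh 300 μM, 1 s at 60 s intervals. 10 μM peptide as 5 min static bath, normalized to ACh response after 5 min bath of control saline; mean ± SD, n = 4.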

[13] = target: Neuronal acetylcholine receptor; alpha3/beta2 (Rattus norvegicus, UniProt P04757+P12390); assay type: cell-based, Oocyte
Homo sapiens [14] = species on record: Homo sapiens; assay: Selectivity ratio of IC50 for human alpha2beta4 nAChR to IC50 for human alpha6/alpha3beta4 nAChR; method in brief: as §1
[15] = target: Neuronal acetylcholine receptor; alpha2/beta4 (Rattus norvegicus) (UniProt P12389+P12392); assay: Inhibition of rat alpha2beta4 nAChR expressed in Xenopus laevis oocytes assessed as inhibition of acetylcholine-induced current response at 10 uM by two-electrode voltage-clamp method relative to control; assay type: cell-based; settings: Oocyte; method in brief: as §3
[16] = target: Neuronal acetylcholine receptor; alpha3/beta2 (Homo sapiens, UniProt P17787+P32297); assay: Inhibition of human alpha3beta2 nAChR expressed in Xenopus laevis oocytes assessed as inhibition of acetylcholine-induced current response by two-electrode voltage-clamp method; assay type: cell-based, Oocyte; method in brief: as §2
[17] = target: Nicotinic acetylcholine receptor alpha6/alpha3/beta2/beta3 (Rattus norvegicus, UniProt P04757+P12390+P12391+P43143); assay type: cell-based, Oocyte
[18] = target: Neuronal acetylcholine receptor; alpha3/alpha6/beta2/beta3 (Homo sapiens, UniProt P17787+P32297+Q05901+Q15825); assay: Inhibition of human alpha6/alpha3beta2beta3 nAChR expressed in Xenopus laevis oocytes assessed as inhibition of acetylcholine-induced current response by two-electrode voltage-clamp method; assay type: cell-based, Oocyte; method in brief: as §2
Oocyte = assay: Inhibition of human alpha4beta4 nAChR expressed in Xenopus laevis oocytes assessed as inhibition of acetylcholine-induced current response at 10 uM by two-electrode voltage-clamp method relative to control; assay type: cell-based; method in brief: as §3
[19] = target: Neuronal acetylcholine receptor; alpha3/beta4 (Homo sapiens, UniProt P30926+P32297); assay: Inhibition of human alpha3beta4 nAChR expressed in Xenopus laevis oocytes assessed as inhibition of acetylcholine-induced current response by two-electrode voltage-clamp method; assay type: cell-based, Oocyte
Method in brief: (§4)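 TEVC on stage IV–V oocytes 1–5 days after equal-ratio cRNA injection (α2β4, α3β4, α4β4, α7). ACh 300 μM, 1 s pulses at 60 s intervals under frog saline perfusion. Peptide perfused to 1 μM, normalized to average of three control responses; higher concentrations by 5 min static bath. IC50 with 95% CI, n oocytes.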

[20] = Inhibition of human alpha4beta4 nAChR expressed in Xenopus laevis oocytes assessed as inhibition of acetylcholine-induced current response by two-electrode voltage-clamp method; assay type: cell-based; settings: Oocyte; method in brief: as §4
Homo sapiens [21] = species on record: Homo sapiens; assay: Selectivity ratio of IC50 for human alpha2beta2 nAChR to IC50 for human alpha6/alpha3beta4 nAChR; method in brief: as §1
Rattus norvegicus [22] = species on record: Rattus norvegicus; assay: Selectivity ratio of IC50 for rat alpha2beta4 nAChR to IC50 for rat alpha6/alpha3beta4 nAChR; method in brief: as §1
[23] = target: Neuronal acetylcholine receptor subunit alpha-7 (Homo sapiens, UniProt P36544); assay: Inhibition of human alpha7 nAChR expressed in Xenopus laevis oocytes assessed as inhibition of acetylcholine-induced current response by two-electrode voltage-clamp method; assay type: cell-based, Oocyte; method in brief: as §4
[24] = target: Nicotinic acetylcholine receptor alpha6/alpha3/beta4 (Rattus norvegicus, UniProt P04757+P12392+P43143); assay type: cell-based, Oocyte
[25] = target: Neuronal acetylcholine receptor; alpha4/beta2 (Rattus norvegicus, UniProt P09483+P12390); assay type: cell-based, Oocyte
Homo sapiens [26] = species on record: Homo sapiens; assay: Selectivity ratio of IC50 for human alpha4beta2 nAChR to IC50 for human alpha6/alpha3beta4 nAChR; method in brief: as §1
Homo sapiens [27] = species on record: Homo sapiens; assay: Selectivity ratio of IC50 for human alpha9alpha10 nAChR to IC50 for human alpha6/alpha3beta4 nAChR; method in brief: as §1
[28] = target: Neuronal acetylcholine receptor; alpha2/beta4 (Rattus norvegicus, UniProt P12389+P12392); assay: Inhibition of rat alpha2beta4 nAChR expressed in Xenopus laevis oocytes assessed as inhibition of acetylcholine-induced current response by two-electrode voltage-clamp method; assay type: cell-based, Oocyte; method in brief: as §4
[29] = target: Neuronal acetylcholine receptor; alpha2/beta2 (Rattus norvegicus, UniProt P12389+P12390); assay: Inhibition of rat alpha2beta2 nAChR expressed in Xenopus laevis oocytes assessed as inhibition of acetylcholine-induced current response by two-electrode voltage-clamp method; assay type: cell-based, Oocyte; method in brief: as §2
Rattus norvegicus [30] = species on record: Rattus norvegicus; assay: Selectivity ratio of IC50 for rat alpha3beta4 nAChR to IC50 for rat alpha6/alpha3beta4 nAChR; method in brief: as §1
[31] = target: Neuronal acetylcholine receptor; alpha4/beta4 (Rattus norvegicus, UniProt P09483+P12392); assay type: cell-based, Oocyte

Sequence of Neuronal acetylcholine receptor subunit alpha-7 (Rattus norvegicus, UniProt Q05941) (Q05941 whole entry): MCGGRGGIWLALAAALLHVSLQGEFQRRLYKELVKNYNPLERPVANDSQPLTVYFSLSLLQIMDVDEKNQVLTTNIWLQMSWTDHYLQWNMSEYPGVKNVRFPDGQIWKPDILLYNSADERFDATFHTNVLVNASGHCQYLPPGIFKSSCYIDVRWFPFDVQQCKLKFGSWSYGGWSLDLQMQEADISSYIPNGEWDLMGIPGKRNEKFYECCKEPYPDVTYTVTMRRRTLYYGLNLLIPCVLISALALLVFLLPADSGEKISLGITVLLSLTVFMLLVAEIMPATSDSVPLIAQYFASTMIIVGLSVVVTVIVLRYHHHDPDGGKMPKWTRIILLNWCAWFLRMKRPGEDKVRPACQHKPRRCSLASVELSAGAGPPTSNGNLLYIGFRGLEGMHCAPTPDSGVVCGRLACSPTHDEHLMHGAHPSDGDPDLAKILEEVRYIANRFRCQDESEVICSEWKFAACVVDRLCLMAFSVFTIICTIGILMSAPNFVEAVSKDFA
Sequence of Neuronal acetylcholine receptor; alpha4/beta2 (Rattus norvegicus, UniProt P09483+P12390) (P09483 whole entry): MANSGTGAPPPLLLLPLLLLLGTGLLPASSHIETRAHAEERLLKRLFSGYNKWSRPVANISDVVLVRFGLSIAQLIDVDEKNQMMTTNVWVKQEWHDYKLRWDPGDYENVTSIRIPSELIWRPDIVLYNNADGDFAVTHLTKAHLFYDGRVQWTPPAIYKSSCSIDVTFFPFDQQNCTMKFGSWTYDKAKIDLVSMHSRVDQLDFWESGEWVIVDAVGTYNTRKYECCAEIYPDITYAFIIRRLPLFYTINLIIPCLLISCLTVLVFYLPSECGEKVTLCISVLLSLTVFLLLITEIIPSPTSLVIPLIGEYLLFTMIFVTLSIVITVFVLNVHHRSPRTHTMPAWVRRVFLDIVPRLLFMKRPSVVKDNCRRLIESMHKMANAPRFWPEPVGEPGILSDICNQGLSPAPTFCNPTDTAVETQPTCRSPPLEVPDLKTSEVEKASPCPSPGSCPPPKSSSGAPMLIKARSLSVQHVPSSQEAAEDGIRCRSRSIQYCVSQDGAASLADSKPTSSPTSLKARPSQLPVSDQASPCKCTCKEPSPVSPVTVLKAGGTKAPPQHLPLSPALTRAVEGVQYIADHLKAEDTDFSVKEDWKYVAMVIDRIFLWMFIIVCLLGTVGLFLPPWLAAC
Sequence of Neuronal acetylcholine receptor; alpha4/beta2 (Rattus norvegicus, UniProt P09483+P12390) (P12390 whole entry): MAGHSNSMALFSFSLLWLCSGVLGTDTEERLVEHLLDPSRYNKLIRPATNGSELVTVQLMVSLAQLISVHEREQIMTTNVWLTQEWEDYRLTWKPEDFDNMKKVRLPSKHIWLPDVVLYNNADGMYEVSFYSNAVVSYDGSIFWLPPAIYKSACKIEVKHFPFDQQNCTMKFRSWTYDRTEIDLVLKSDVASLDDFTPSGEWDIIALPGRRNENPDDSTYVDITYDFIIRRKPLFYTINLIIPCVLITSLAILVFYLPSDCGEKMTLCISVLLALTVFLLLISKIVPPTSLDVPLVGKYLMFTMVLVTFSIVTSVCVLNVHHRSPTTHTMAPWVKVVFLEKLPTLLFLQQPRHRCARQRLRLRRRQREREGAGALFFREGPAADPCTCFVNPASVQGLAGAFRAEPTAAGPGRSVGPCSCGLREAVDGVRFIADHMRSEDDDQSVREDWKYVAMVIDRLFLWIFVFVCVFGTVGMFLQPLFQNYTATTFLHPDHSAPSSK
Sequence of Nicotinic acetylcholine receptor alpha6/alpha3/beta4 (P04757 whole entry): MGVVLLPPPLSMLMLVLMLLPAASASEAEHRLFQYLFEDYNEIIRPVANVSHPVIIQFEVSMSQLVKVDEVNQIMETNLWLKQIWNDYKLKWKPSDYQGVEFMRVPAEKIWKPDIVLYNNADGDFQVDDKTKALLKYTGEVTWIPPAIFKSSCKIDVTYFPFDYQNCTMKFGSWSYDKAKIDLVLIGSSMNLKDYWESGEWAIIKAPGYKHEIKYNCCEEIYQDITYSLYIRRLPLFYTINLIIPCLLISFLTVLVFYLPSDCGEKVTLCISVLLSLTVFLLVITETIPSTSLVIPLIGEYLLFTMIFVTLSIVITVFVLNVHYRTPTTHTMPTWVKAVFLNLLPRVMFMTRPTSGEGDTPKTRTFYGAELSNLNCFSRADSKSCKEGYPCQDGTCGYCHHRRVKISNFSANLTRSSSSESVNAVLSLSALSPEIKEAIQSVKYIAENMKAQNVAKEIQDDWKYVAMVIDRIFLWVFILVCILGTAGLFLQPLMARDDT
Sequence of Nicotinic acetylcholine receptor alpha6/alpha3/beta4 (P12392 whole entry): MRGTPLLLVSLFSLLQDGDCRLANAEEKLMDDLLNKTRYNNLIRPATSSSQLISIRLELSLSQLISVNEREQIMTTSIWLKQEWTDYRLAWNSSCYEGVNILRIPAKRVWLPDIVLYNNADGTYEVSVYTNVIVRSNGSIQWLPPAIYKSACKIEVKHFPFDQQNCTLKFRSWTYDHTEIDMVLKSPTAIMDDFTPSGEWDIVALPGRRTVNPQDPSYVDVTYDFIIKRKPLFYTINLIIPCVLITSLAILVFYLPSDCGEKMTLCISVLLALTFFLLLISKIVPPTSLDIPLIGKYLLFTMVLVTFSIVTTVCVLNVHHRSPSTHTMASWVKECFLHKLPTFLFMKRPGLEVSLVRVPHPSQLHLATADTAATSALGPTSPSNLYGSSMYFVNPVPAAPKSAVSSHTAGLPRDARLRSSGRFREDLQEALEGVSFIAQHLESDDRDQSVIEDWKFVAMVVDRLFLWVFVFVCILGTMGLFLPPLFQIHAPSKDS
Sequence of Nicotinic acetylcholine receptor alpha6/alpha3/beta4 (P43143 whole entry): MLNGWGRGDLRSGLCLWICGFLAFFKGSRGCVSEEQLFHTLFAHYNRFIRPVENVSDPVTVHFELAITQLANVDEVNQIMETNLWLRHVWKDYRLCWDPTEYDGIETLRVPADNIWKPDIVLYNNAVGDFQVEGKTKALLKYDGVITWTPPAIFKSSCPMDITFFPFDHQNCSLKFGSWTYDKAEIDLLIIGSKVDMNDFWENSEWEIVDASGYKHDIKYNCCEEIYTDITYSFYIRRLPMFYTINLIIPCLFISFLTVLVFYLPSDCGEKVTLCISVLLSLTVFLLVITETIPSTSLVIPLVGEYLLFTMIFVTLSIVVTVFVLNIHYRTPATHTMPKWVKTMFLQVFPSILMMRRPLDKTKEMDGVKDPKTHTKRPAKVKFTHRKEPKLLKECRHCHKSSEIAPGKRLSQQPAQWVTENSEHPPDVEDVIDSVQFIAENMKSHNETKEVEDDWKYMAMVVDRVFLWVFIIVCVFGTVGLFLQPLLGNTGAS
Sequence of Neuronal acetylcholine receptor; alpha3/beta2 (Rattus norvegicus, UniProt P04757+P12390) (P04757 whole entry): as the sequence (P04757 whole entry) above
Sequence of Neuronal acetylcholine receptor; alpha3/beta2 (Rattus norvegicus, UniProt P04757+P12390) (P12390 whole entry): as the sequence (P12390 whole entry) above
Sequence of Neuronal acetylcholine receptor subunit alpha-7 (Homo sapiens, UniProt P36544) (P36544 whole entry): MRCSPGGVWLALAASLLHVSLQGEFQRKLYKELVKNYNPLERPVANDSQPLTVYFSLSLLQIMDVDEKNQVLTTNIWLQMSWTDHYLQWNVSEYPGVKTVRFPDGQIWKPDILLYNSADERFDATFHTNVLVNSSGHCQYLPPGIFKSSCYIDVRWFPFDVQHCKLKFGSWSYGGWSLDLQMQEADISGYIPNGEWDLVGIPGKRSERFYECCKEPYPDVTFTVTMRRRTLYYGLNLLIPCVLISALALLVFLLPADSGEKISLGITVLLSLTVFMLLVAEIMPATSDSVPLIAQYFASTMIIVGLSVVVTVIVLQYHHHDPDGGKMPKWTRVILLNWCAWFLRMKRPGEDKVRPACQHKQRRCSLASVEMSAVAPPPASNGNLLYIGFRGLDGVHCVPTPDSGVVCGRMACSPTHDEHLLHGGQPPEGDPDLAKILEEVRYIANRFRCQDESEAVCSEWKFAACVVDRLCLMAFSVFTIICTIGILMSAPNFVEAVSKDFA

Structure (SMILES): CC(C)C[C@@H]1NC(=O)[C@H](C)NC(=O)[C@H](CCCNC(=N)N)NC(=O)[C@H](Cc2cnc[nH]2)NC(=O)[C@H](CCCNC(=N)N)NC(=O)[C@H](C)NC(=O)[C@H](CCCNC(=N)N)NC(=O)[C@@H]2CSSC[C@H](NC(=O)CN)C(=O)N[C@@H](CSSC[C@@H](C(N)=O)NC1=O)C(=O)N[C@@H](CO)C(=O)N[C@@H](Cc1cnc[nH]1)C(=O)N1CCC[C@H]1C(=O)N[C@@H](C(C)C)C(=O)N2 (H-GCCSHPVCRARHRALC-NH2; disulfide 2-8, 3-16)
- Ratio IC50 (Rattus norvegicus [1]): > 3180
- IC50 [2]: 3.94 µM
- IC50 [3]: > 10 µM
- IC50 [4]: 0.576 µM
- IC50 [5]: > 10 µM
- Ratio IC50 (Homo sapiens [6]): > 1800
- IC50 [7]: 0.667 µM
- Ratio IC50 (Rattus norvegicus [8]): > 3180
- IC50 [9]: > 10 µM
- Ratio IC50 (Rattus norvegicus [10]): > 3180
- Ratio IC50 (Homo sapiens [11]): 1
- inhibition [12]: 82%
- IC50 [13]: 9.51 µM
- Ratio IC50 (Homo sapiens [14]): > 1800
- inhibition [15]: 85%
- IC50 [16]: 12.2 µM
- IC50 [17]: 0.00314 µM
- IC50 [18]: 0.00555 µM
- inhibition (Oocyte): 92%
- IC50 [19]: 9.06 µM
- IC50 [20]: > 10 µM
- Ratio IC50 (Homo sapiens [21]): > 1800
- Ratio IC50 (Rattus norvegicus [22]): > 3180
- IC50 [23]: 5.56 µM
- IC50 [24]: > 10 µM
- IC50 [25]: > 10 µM
- Ratio IC50 (Homo sapiens [26]): > 1800
- Ratio IC50 (Homo sapiens [27]): 104
- IC50 [28]: > 10 µM
- IC50 [29]: > 10 µM
- Ratio IC50 (Rattus norvegicus [30]): > 3180

Structure (SMILES): CC(C)C[C@@H]1NC(=O)[C@H](C)NC(=O)[C@@H]2CCCN2C(=O)[C@H](CCC(=O)O)NC(=O)[C@H](CCCNC(=N)N)NC(=O)[C@H](C)NC(=O)[C@H](Cc2cnc[nH]2)NC(=O)[C@@H]2CSSC[C@H](NC(=O)CN)C(=O)N[C@@H](CSSC[C@@H](C(N)=O)NC1=O)C(=O)N[C@@H](CO)C(=O)N[C@@H](Cc1cnc[nH]1)C(=O)N1CCC[C@H]1C(=O)N[C@@H](Cc1cnc[nH]1)C(=O)N2 (H-GCCSHPHCHAREPALC-NH2; disulfide 2-8, 3-16)
- IC50 [2]: > 10 µM
- IC50 [3]: > 10 µM
- IC50 [13]: > 10 µM
- IC50 [17]: 0.0438 µM
- IC50 [24]: 0.0438 µM
- IC50 [25]: > 10 µM
- IC50 [31]: > 10 µM
